ChEMBL document CHEMBL4177771, “Endoplasmic Reticulum-Localized Two-Photon-Absorbing Boron Dipyrromethenes as Advanced Photosensitizers for Photodynamic Therapy” (J Med Chem, 2018)
Calls of active or inactive are those of the source. No cut-off for these calls is given here.

Columns and labels:
[1] = Drug uptake in endoplasmic reticulum of human HepG2 cells at 2 uM after 2 hrs by ER-tracker green-based confocal microscopic method; type: ADME, subcellular; conditions: hepg2, 2 h
Procedure, shortened: (§1)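 Cells on glass-bottom dishes given 2 μM for 2 h or 4 μM for 4 h at 37 °C. After PBS washes, stained in HBSS with 0.2 μM ER-tracker or Mito-tracker green for 15 min at 37 °C. Confocal imaging: trackers excited at 488 nm, emission 500–570 nm; BODIPY excited at 633 nm, emission 650–760 nm.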

[2] = Drug uptake in human HeLa cells at 2 uM incubated for 2 hrs upon two-photon excitation by confocal microscopic method; type: ADME, cell-based
Procedure, shortened: (§2)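 HeLa cells (about 1.2 × 10^5) grown overnight on glass-bottom dishes, then treated with 2 μM in medium containing 0.125% v/v DMF and 0.025% v/v Tween 80 for 2 h. Rinsed with PBS and imaged by laser scanning microscopy with 633 nm (one-photon) or 800 nm (two-photon) excitation.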

[3] = Drug uptake in lysosome of human HeLa cells at 2 uM after 2 hrs by […]-based confocal microscopic method; type: ADME, subcellular
[4] = system: HepG2; assay: Increase in intracellular calcium levels in human HepG2 cells at 0.05 to 0.8 uM after 2 hrs in presence of light by fluo-3 AM dye-based fluorescence assay relative to control; type: functional
Procedure, shortened: (§3)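 HepG2 cells in 96-well plates given 0.05–0.8 μM in RPMI 1640 for 2 h, with or without illumination (λ > 610 nm). Afterwards washed, loaded with Fluo-3 AM (2.5 μM in HBSS) for 1 h at 37 °C in dark. Washed, re-fed with HBSS, fluorescence read at 485/535 nm. Mean with SEM of three independent experiments.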

[5] = Induction of singlet oxygen generation in DMF assessed as increase in decay of DPBF at 1 uM by spectroscopic method
[6] = Drug uptake in human HeLa cells at 2 uM incubated for 2 hrs upon one-photon excitation by confocal microscopic method; type: ADME, cell-based; procedure, shortened: as §2
[7] = Dark toxicity against human HeLa cells assessed as decrease in cell viability at 0.0125 to 0.4 uM incubated for 2 hrs by MTT assay; type: cell-based
Procedure, shortened: (§4)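 Cells seeded at 2 × 10^5 cells mL−1 in 96-well plates 24 h before; incubated with compound (0.4–0.0125 μM or 8–0.5 μM series) in dark 2 h, washed with PBS, re-fed, kept unirradiated. MTT (3 mg mL−1) added, 4 h at 37 °C, DMSO added, absorbance at 490 nm. Mean ± SEM of three independent experiments, each in quadruplicate. HepG2 cells were grown in RPMI 1640 and HeLa in DMEM.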

[8] = system: HeLa; assay: Induction of apoptosis in human HeLa cells at 2 uM incubated in dark for 2 hrs measured after 3 hrs by propidium iodide staining-based laser scanning microscopic method; type: cell-based
Procedure, shortened: (§5)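 HeLa cells given 2 μM for 2 h, rinsed and re-fed. Irradiated with 800 nm laser (400 mW) for 10 min at 37 °C, 5% CO2; dark controls kept unirradiated. After 3 h, stained with PI (50 μg in 1 mL PBS) for 10 min, rinsed. Imaged with PI excited at 488 nm (550–700 nm) and BODIPY at 633 nm (640–735 nm), plus bright field.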

[9] = system: HeLa; assay: Induction of apoptosis in human HeLa cells assessed as cell shrinkage at 2 uM preincubated in dark for 2 hrs followed by two photon irradiation for 10 mins measured after 3 hrs by bright field microscopic method; type: functional, cell-based; procedure, shortened: as §5
[10] = Drug uptake in endoplasmic reticulum of human HeLa cells at 2 uM after 2 hrs by ER-tracker green-based confocal microscopic method; type: ADME, subcellular; procedure, shortened: as §1
[11] = Induction of singlet oxygen generation in PBS assessed as increase in decay of DPBF at 2 uM by spectroscopic method; type: functional
[12] = system: HeLa; assay: Induction of apoptosis in human HeLa cells at 2 uM preincubated in dark for 2 hrs followed by two photon irradiation for 10 mins measured after 3 hrs by propidium iodide staining-based laser scanning microscopic method; type: functional, cell-based; procedure, shortened: as §5
[13] = system: HepG2; assay: Induction of endoplasmic reticulum stress in human HepG2 cells assessed as upregulation of CHOP expression at 0.15 uM after 4 to 8 hrs in presence of light by Western blot method; type: functional, cell-based
Procedure, shortened: (§6)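 HepG2 cells in 60 mm dishes treated with 150 nM in RPMI 1640, with or without illumination (λ > 610 nm). Lysed in RIPA buffer at 2, 4, 6 and 8 h after PDT. Equal protein run on 10% polyacrylamide gels and transferred to PVDF. Blocked in 5% nonfat milk, probed for GRP78, CHOP and actin, with HRP chemiluminescent detection. Control cells were illuminated without compound.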

[14] = system: HepG2; assay: Photocytotoxicity against human HepG2 cells assessed as decrease in cell viability at 0.19 uM preincubated in dark for 2 hrs followed by illumination by halogen lamp for 20 mins by MTT assay relative to control; type: functional
Procedure, shortened: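 Light-dose study: HepG2 cells given 0.19 μM for 2 h, washed twice with PBS, re-fed, then illuminated with halogen lamp (λ > 610 nm, 40 mW cm−2) for 10, 15, 20 or 25 min. Viability by MTT (4 h, 37 °C), DMSO, absorbance at 490 nm.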

[15] = system: HepG2; assay: Increase in intracellular calcium levels in human HepG2 cells at 0.05 to 0.8 uM after 2 hrs in absence of light by fluo-3 AM dye-based fluorescence assay; type: ADME, cell-based; conditions: hepg2, 2 h; procedure, shortened: as §3
[16] = Drug uptake in mitochondria of human HepG2 cells at 2 uM after 2 hrs by Mito-tracker green-based confocal microscopic method; type: ADME; conditions: hepg2, 2 h; procedure, shortened: as §1
[17] = Dark toxicity against human HepG2 cells assessed as decrease in cell viability at 0.0125 to 0.4 uM incubated for 2 hrs by MTT assay; type: cell-based; conditions: hepg2, 2 h; procedure, shortened: as §4
[18] = system: HepG2; assay: Induction of reactive oxygen species generation in human HepG2 cells at 0.05 to 0.8 uM after 2 hrs in presence of light by H2DCFDA probe-based fluorescence assay; type: functional, cell-based
Procedure, shortened: (§7)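 HepG2 cells in 96-well plates incubated 2 h with 0.05–0.8 μM in RPMI 1640, washed, then loaded with H2DCFDA (10 μM in HBSS) for 30 min at 37 °C in dark. Washed, re-fed with HBSS, then irradiated (λ > 610 nm) or left dark. Fluorescence read at 485/535 nm. Mean with SEM of three independent experiments.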

[19] = system: HepG2; assay: Induction of endoplasmic reticulum stress in human HepG2 cells assessed as upregulation of GRP78 expression at 0.15 uM after 4 to 8 hrs in presence of light by Western blot method; type: functional, cell-based; procedure, shortened: as §6
[20] = system: HeLa; assay: Photocytotoxicity against human HeLa cells assessed as decrease in cell viability preincubated in dark for 2 hrs followed by illumination by halogen lamp for 20 mins by MTT assay; type: functional, cell-based
Procedure, shortened: (§8)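 Cells seeded at 2 × 10^5 cells mL−1 in 96-well plates 24 h before; 2 h dark incubation with compound (0.0125–0.4 μM or 0.5–8 μM), PBS wash, re-feed. Then 300 W halogen lamp with red filter (λ > 610 nm), 40 mW cm−2, 20 min at r.t. (48 J cm−2). MTT read-out at 490 nm. IC50 = concentration killing 50% of cells. Three independent experiments, quadruplicate.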

[21] = Drug uptake in mitochondria of human HeLa cells at 2 uM after 2 hrs by Mito-tracker green-based confocal microscopic method; type: ADME; procedure, shortened: as §1
[22] = system: HepG2; assay: Photocytotoxicity against human HepG2 cells assessed as decrease in cell viability preincubated in dark for 2 hrs followed by illumination by halogen lamp for 20 mins by MTT assay; type: functional, cell-based; procedure, shortened: as §8
[23] = Drug uptake in lysosome of human HepG2 cells at 2 uM after 2 hrs by […]-based confocal microscopic method; type: ADME, subcellular; conditions: hepg2, 2 h
[24] = system: HepG2; assay: Induction of reactive oxygen species generation in human HepG2 cells at 0.05 to 0.8 uM after 2 hrs in absence of light by H2DCFDA probe-based fluorescence assay; type: cell-based; conditions: hepg2, 2 h; procedure, shortened: as §7
[25] = Drug uptake in human HeLa cells at 2 uM after 2 hrs by flow cytometric method; type: ADME, cell-based
Procedure, shortened: (§9)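 Cells in 35 mm dishes incubated in RPMI 1640 at 37 °C, 5% CO2, with 2 μM for 2 h or 4 μM for 4 h. Rinsed, trypsinised, pelleted at 400g, resuspended in HBSS. Flow cytometry on 10^4 cells: excitation 640 nm, emission 720–840 nm. Triplicate; mean ± SD of three independent experiments.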

[26] = system: HepG2; assay: Induction of endoplasmic reticulum stress in human HepG2 cells assessed as upregulation of GRP78 expression at 0.15 uM after 4 to 8 hrs in absence of light by Western blot method; type: cell-based; conditions: hepg2, 0.15 µM; procedure, shortened: as §6
[27] = Drug uptake in human HepG2 cells at 2 uM after 2 hrs by flow cytometric method; type: ADME, cell-based; conditions: hepg2, 2 h; procedure, shortened: as §9
[28] = Stability of the compound in PBS at 2 uM measured over 25 mins in presence of illumination by halogen lamp; type: physicochemical; conditions: buffer
[29] = system: HepG2; assay: Ratio of compound activity for induction of reactive oxygen species generation in human HepG2 cells at 0.8 uM in presence of light to in absence of light; type: toxicity, cell-based; conditions: hepg2, 0.8 µM; procedure, shortened: as §7
[30] = system: HepG2; assay: Induction of endoplasmic reticulum stress in human HepG2 cells assessed as upregulation of CHOP expression at 0.15 uM after 4 to 8 hrs in absence of light by Western blot method; type: cell-based; conditions: hepg2, 0.15 µM; procedure, shortened: as §6
[31] = Drug uptake in human HeLa cells at 4 uM after 4 hrs by flow cytometric method; type: ADME, cell-based; procedure, shortened: as §9
[32] = Drug uptake in lysosome of human HepG2 cells at 4 uM after 4 hrs by […]-based confocal microscopic method; type: ADME, subcellular; conditions: hepg2, 4 h
[33] = Drug uptake in mitochondria of human HeLa cells at 4 uM after 4 hrs by Mito-tracker green-based confocal microscopic method; type: ADME; procedure, shortened: as §1
[34] = Dark toxicity against human HeLa cells assessed as decrease in cell viability at 0.5 to 8 uM incubated for 2 hrs by MTT assay; type: cell-based; procedure, shortened: as §4
[35] = Drug uptake in mitochondria of human HepG2 cells at 4 uM after 4 hrs by Mito-tracker green-based confocal microscopic method; type: ADME; conditions: hepg2, 4 h; procedure, shortened: as §1
[36] = Drug uptake in endoplasmic reticulum of human HeLa cells at 4 uM after 4 hrs by ER-tracker green-based confocal microscopic method; type: ADME, subcellular; procedure, shortened: as §1
[37] = Drug uptake in human HepG2 cells at 4 uM after 4 hrs by flow cytometric method; type: ADME, cell-based; conditions: hepg2, 4 h; procedure, shortened: as §9
[38] = Drug uptake in lysosome of human HeLa cells at 4 uM after 4 hrs by […]-based confocal microscopic method; type: ADME, subcellular
[39] = Dark toxicity against human HepG2 cells assessed as decrease in cell viability at 0.5 to 8 uM incubated for 2 hrs by MTT assay; type: cell-based; conditions: hepg2, 2 h; procedure, shortened: as §4
[40] = Drug uptake in endoplasmic reticulum of human HepG2 cells at 4 uM after 4 hrs by ER-tracker green-based confocal microscopic method; type: ADME, subcellular; conditions: hepg2, 4 h; procedure, shortened: as §1

## COCCOCCOCCOc1ccc(/C=C/C2=[N+]3C(=C(c4ccc(OCC(=O)NCCc5ccc(S(=O)(=O)NC(=O)NC6CCCCC6)cc5)cc4)c4c(C)c(Br)c(/C=C/c5ccc(OCCOCCOCCOC)cc5)n4[B-]3(F)F)C(C)=C2Br)cc1
[1]
  Drug uptake: Active
[2]
  Drug uptake: Active
[3]
  Drug uptake: Not Active
[4]
  fold change (FC): 3.5
[5]
  Activity: Active
[6]
  Drug uptake: Active
[7]
  Activity: Non-Toxic
[8]
  Activity: Non-Toxic
[9]
  Activity: Active
[10]
  Drug uptake: Active
[11]
  Activity: Active
[12]
  Activity: Active
[13]
  Activity: Active
[14]
  Activity: 50%
[15]
  Activity: Non-Toxic
[16]
  Drug uptake: Not Active
[17]
  Activity: Non-Toxic
[18]
  Activity: Dose-dependent effect
[19]
  Activity: Active
[20]
  IC50: 90 nM
[21]
  Drug uptake: Not Active
[22]
  IC50: 160 nM
[23]
  Drug uptake: Not Active
[24]
  Activity: Non-Toxic
[25]
  Drug uptake: Active
[26]
  Activity: Non-Toxic
[27]
  Drug uptake: Active
[28]
  Stability: Stable
[29]
  Ratio: 9
[30]
  Activity: Non-Toxic

## COCCOCCOCCn1c2ccccc2c2cc(/C=C/C3=[N+]4C(=C(c5ccc(OCC(=O)NCCc6ccc(S(=O)(=O)NC(=O)NC7CCCCC7)cc6)cc5)c5c(C)c(Br)c(/C=C/c6ccc7c(c6)c6ccccc6n7CCOCCOCCOC)n5[B-]4(F)F)C(C)=C3Br)ccc21
[31]
  Drug uptake: Active
[32]
  Drug uptake: Not Active
[5]
  Activity: Active
[33]
  Drug uptake: Not Active
[11]
  Activity: Active
[34]
  Activity: Non-Toxic
[35]
  Drug uptake: Not Active
[20]
  IC50: 3200 nM
[36]
  Drug uptake: Active
[22]
  IC50: 5200 nM
[37]
  Drug uptake: Active
[38]
  Drug uptake: Not Active
[39]
  Activity: Non-Toxic
[28]
  Stability: Stable
[40]
  Drug uptake: Active
